# From ChEMBL document CHEMBL2331117 (J Med Chem, 2013)
# Legend:
# [1] = Inhibition of mTORC1 (unknown origin)-mediated 4EBP1 phosphorylation after 120 mins by ELISA; parameters: species or system Homo sapiens
# [2] = Inhibition of mTORC1-mediated phosphorylation of S6 at serine 240/244 in human PC3 cells after 3 hrs by ELISA; assay type: cell-based; conditions: PC-3, 3 h
# [3] = biological target: Phosphatidylinositol 4,5-bisphosphate 3-kinase catalytic subunit alpha isoform (Homo sapiens, UniProt P42336); assay: Inhibition of PI3Kalpha (unknown origin) using PIP2 as substrate after 2 hrs by luminescence assay
# Chain of Phosphatidylinositol 4,5-bisphosphate 3-kinase catalytic subunit alpha isoform (P42336 whole entry, canonical isoform): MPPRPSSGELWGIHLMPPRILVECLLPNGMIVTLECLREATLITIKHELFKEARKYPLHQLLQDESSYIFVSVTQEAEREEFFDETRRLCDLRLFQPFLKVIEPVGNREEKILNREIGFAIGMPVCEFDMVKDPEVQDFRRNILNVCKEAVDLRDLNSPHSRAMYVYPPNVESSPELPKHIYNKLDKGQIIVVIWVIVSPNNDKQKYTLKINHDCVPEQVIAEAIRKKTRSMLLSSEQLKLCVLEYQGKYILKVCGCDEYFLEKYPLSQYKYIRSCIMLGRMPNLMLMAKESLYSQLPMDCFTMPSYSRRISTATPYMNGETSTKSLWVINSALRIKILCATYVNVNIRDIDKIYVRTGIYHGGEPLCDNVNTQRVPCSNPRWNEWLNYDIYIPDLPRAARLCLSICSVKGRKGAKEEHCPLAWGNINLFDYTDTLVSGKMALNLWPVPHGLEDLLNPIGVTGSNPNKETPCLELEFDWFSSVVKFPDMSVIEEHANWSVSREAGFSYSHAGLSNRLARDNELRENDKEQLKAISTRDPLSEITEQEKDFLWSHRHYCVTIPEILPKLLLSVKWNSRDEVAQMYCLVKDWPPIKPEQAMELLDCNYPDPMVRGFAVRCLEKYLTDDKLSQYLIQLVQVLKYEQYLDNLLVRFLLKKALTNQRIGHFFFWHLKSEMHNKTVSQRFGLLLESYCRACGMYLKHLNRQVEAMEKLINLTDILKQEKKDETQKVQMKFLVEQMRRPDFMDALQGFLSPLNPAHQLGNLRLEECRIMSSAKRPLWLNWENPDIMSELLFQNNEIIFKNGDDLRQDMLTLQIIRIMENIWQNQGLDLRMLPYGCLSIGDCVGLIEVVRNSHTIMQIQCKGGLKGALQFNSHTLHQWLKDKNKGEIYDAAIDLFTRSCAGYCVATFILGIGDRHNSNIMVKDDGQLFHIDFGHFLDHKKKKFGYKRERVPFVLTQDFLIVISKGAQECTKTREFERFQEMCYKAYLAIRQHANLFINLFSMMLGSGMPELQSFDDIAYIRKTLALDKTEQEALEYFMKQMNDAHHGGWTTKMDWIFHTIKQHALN
# [4] = Metabolic stability in mouse liver microsomes after 30 mins; assay type: ADME, Microsome; conditions: read-out: Stability
# [5] = biological target: Cytochrome P450 2D6 (Homo sapiens, UniProt P10635); assay: Inhibition of CYP2D6 (unknown origin); assay type: ADME
# Chain of Cytochrome P450 2D6 (P10635 whole entry): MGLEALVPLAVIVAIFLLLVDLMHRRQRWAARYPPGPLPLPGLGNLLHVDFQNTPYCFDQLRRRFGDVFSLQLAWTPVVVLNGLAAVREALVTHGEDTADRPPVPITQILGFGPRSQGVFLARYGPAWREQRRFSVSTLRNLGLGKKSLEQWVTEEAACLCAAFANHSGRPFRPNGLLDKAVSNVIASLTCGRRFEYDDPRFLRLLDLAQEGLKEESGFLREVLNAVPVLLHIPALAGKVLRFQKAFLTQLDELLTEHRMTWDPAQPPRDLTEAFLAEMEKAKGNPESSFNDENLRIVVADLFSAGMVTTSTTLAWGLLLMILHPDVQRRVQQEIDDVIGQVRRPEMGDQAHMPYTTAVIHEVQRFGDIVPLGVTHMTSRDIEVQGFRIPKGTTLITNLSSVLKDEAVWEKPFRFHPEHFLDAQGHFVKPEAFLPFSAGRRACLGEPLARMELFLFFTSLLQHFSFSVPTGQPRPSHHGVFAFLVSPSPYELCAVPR
# [6] = Inhibition of mTORC2-mediated phosphorylation of AKT at serine 473 in human PC3 cells after 2 hrs and 50 mins by ELISA; assay type: cell-based; conditions: PC-3
# Procedure, shortened: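 Compound in 0.3% DMSO was added for 2 h 50 min, followed by 10 min stimulation with 20 ng/mL EGF. After formaldehyde fixation, pAKT (S473) and total AKT were detected by chemiluminescent cell ELISA. IC50 came from pAKT normalized to total AKT, relative to DMSO control. Mean, n ≥ 2.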
# [7] = biological target: Cytochrome P450 3A4 (Homo sapiens, UniProt P08684); assay: Inhibition of CYP3A4 (unknown origin); assay type: ADME
# Chain of Cytochrome P450 3A4 (P08684 whole entry): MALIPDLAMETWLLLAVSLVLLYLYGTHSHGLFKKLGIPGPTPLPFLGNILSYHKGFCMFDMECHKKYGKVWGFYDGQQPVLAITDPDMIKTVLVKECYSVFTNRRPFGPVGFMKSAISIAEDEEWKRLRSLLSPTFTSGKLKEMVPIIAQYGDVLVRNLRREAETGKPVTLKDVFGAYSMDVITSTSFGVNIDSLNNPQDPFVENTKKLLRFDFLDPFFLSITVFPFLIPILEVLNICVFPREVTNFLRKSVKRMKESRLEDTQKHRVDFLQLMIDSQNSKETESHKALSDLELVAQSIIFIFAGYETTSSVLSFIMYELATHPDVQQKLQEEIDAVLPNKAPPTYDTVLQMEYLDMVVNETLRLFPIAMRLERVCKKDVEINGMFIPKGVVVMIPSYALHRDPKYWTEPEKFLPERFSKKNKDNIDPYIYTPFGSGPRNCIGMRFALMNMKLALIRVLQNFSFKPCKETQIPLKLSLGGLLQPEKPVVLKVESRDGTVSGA
# [8] = biological target: T1, Cytochrome P450 2C8 (Homo sapiens, UniProt P10632); assay: Inhibition of CYP2C8 (unknown origin); assay type: ADME
# T1 sequence (P10632 whole entry): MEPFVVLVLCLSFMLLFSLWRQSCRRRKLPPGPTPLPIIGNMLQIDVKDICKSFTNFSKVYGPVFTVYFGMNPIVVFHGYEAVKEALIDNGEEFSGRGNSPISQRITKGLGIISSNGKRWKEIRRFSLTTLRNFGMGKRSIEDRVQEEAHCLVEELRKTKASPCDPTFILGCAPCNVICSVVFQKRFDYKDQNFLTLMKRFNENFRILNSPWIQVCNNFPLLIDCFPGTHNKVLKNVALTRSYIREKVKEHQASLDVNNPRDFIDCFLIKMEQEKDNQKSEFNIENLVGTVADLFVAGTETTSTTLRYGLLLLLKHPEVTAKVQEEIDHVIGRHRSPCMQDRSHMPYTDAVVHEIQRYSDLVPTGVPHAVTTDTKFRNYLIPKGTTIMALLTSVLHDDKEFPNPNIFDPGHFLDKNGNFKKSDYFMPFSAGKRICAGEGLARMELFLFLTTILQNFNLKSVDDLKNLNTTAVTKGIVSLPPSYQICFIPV
# [9] = biological target: Cytochrome P450 2C9 (Homo sapiens, UniProt P11712); assay: Inhibition of CYP2C9 (unknown origin); assay type: ADME
# Chain of Cytochrome P450 2C9 (P11712 whole entry): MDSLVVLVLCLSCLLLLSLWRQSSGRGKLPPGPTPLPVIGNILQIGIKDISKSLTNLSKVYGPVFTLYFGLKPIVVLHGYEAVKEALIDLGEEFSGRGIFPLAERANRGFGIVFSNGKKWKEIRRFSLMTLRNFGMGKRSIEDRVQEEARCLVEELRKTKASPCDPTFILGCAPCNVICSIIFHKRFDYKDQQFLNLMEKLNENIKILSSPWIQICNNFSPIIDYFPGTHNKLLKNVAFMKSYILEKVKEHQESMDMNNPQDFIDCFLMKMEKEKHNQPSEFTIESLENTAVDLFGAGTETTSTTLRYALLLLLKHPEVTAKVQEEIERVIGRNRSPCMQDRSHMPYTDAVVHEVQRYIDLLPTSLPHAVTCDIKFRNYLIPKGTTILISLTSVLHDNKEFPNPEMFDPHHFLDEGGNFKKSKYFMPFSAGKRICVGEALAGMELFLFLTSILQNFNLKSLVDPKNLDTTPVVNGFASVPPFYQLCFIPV
# [10] = Apparent permeability across MDCK cells; assay type: ADME, cell-based, Canis lupus familiaris; conditions: dog
# [11] = Plasma concentration in mouse at 100 mg/kg, po after 4 hrs; assay type: ADME, organism-based; parameters: dose 100 mg/kg, route oral
# [12] = Plasma concentration in mouse at 100 mg/kg, po after 1 hr; assay type: ADME, organism-based; parameters: dose 100 mg/kg, route oral
Structure (SMILES),IC50 [1] [nM],IC50 [2] [nM],IC50 [3] [nM],remaining at 0.5 h [4] [%],INH [5] [µM],IC50 [6] [nM],INH [7] [µM],INH [8] [µM],INH [9] [µM],Papp [10] [×10⁻⁶ cm/s],concentration at 4 h [11] [nM],concentration at 1 h [12] [nM]
O=C(c1ccc(C(=O)C(F)(F)F)cc1)N1CCOc2ccc(-c3cn[nH]c3)cc2C1,29.7,718,1050,3,–,–,–,–,–,–,–,–
CC(=O)c1ccc(C(=O)N2CCOc3ccc(-c4ccc5cn[nH]c5c4)cc3C2)cc1,14,–,1800,–,–,–,–,–,–,–,–,–
CS(=O)(=O)c1ccc(C(=O)N2CCOc3ccc(-c4ccc5nc[nH]c5c4)cc3C2)c(Br)c1,5.2,343,693,45,9.2,453,3,3.4,4.2,–,–,–
CNS(=O)(=O)c1ccc(C(=O)N2CCOc3ccc(-c4ccc5nc[nH]c5c4)cc3C2)cc1,3.5,451,1090,64,2.3,812,2.8,1.6,1.1,4.2,–,–
O=C(c1ccc(C(=O)C(F)(F)F)cc1)N1CCOc2ccccc2C1,> 10000,–,> 10000,–,–,–,–,–,–,–,–,–
O=C(c1ccc(C(=O)C(F)(F)F)cc1)N1CCOc2ccc(-c3cccnc3)cc2C1,72.7,–,1130,–,–,–,–,–,–,–,–,–
c1ccc2ncc(-c3ccc4c(c3)CNCCO4)cc2c1,> 10000,–,> 10000,–,–,–,–,–,–,–,–,–
Cc1nc2ccc(-c3ccc4c(c3)CN(C(=O)c3ccc(C(=O)C(F)(F)F)cc3)CCO4)cc2[nH]1,0.5,239,89,50,–,–,–,–,–,–,200,1000
CC(=O)c1ccc(C(=O)N2CCOc3ccc(-c4ccc5cnn(C)c5c4)cc3C2)cc1,342,–,2450,–,–,–,–,–,–,–,–,–
CS(=O)(=O)c1ccc(C(=O)N2CCOc3ccc(-c4ccc5nc[nH]c5c4)cc3C2)c(Cl)c1,23.2,337,705,58,9.2,1060,3.5,5.4,9,–,–,–
Cc1cc(C(=O)N2CCOc3ccc(-c4ccc5nc[nH]c5c4)cc3C2)ccc1S(C)(=O)=O,6.6,591,459,68,–,1220,–,–,–,–,–,–
O=C(c1ccc(C(=O)C(F)(F)F)cc1)N1CCOc2ccc(-c3ccccc3)cc2C1,119,–,2310,–,–,–,–,–,–,–,–,–
CC(=O)Nc1cccc(-c2ccc3c(c2)CN(C(=O)c2ccc(C(=O)C(F)(F)F)cc2)CCO3)c1,115,–,238,–,–,–,–,–,–,–,–,–
CCc1c(C(=O)N2CCOc3ccc(-c4ccc5nc[nH]c5c4)cc3C2)ccc(S(C)(=O)=O)c1F,2.9,152,> 3000,59,11.5,277,2.6,3.1,2.2,–,–,–
CCS(=O)(=O)c1ccc(C(=O)N2CCOc3ccc(-c4ccc5nc[nH]c5c4)cc3C2)cc1,3.6,343,2170,72,3.3,1080,2.2,5,1.7,–,–,–
O=C(c1ccccc1)N1CCOc2ccc(-c3cnc4ccccc4c3)cc2C1,200,–,3130,–,–,–,–,–,–,–,–,–
Cc1cc(S(C)(=O)=O)ccc1C(=O)N1CCOc2ccc(-c3ccc4nc[nH]c4c3)cc2C1,5.7,422,> 3000,51,9.3,1010,4.1,5.4,2.9,–,–,–
CCNc1cc(S(C)(=O)=O)ccc1C(=O)N1CCOc2ccc(-c3ccc4nc[nH]c4c3)cc2C1,204,–,> 3000,–,–,–,–,–,–,–,–,–
O=C(c1ccc(C(F)(F)F)cc1)N1CCOc2ccc(-c3ccc4nc[nH]c4c3)cc2C1,3.5,306,1090,74,3.1,680,1.9,3.6,1.6,–,–,–
Cc1c(C(=O)N2CCOc3ccc(-c4ccc5nc[nH]c5c4)cc3C2)ccc(S(C)(=O)=O)c1F,1.4,329,2340,94,9.6,437,3.4,3.4,6.4,–,–,–
CCCc1cc(S(C)(=O)=O)ccc1C(=O)N1CCOc2ccc(-c3ccc4nc[nH]c4c3)cc2C1,28,1180,> 3000,87,–,3300,–,–,–,–,–,–
NS(=O)(=O)c1ccc(C(=O)N2CCOc3ccc(-c4ccc5nc[nH]c5c4)cc3C2)cc1,2.9,1800,763,64,4.3,1670,6.3,13.9,1.3,4.2,–,–
CCc1cc(S(C)(=O)=O)ccc1C(=O)N1CCOc2ccc(-c3ccc4nc[nH]c4c3)cc2C1,5.2,233,> 3000,50,> 20,689,2,5.6,5.4,–,–,–
O=C(c1ccc(C(=O)C(F)(F)F)cc1)N1CCOc2ccc(-c3ccc4ccccc4c3)cc2C1,73.7,–,1460,–,–,–,–,–,–,–,–,–
O=C(c1ccc(C(=O)C(F)(F)F)cc1)N1CCOc2ccc(-c3ccc4cn[nH]c4c3)cc2C1,3.5,674,259,60,–,–,–,–,–,–,–,–
CS(=O)(=O)c1ccc(C(=O)N2CCOc3ccc(-c4ccc(N)nc4)cc3C2)cc1,13,1180,2900,100,> 20,1970,> 20,> 20,18.8,–,–,–
O=C(c1ccc(C(=O)C(F)(F)F)cc1)N1CCOc2ccc(-c3ccc4[nH]ncc4c3)cc2C1,4.3,503,137,23,–,–,–,–,–,–,–,–
